In ChEMBL document CHEMBL1129365, “Rational design of novel immunosuppressive drugs: analogues of azathioprine lacking the 6-mercaptopurine substituent retain or have enhanced immunosuppressive effects” (1996):

Key:
Type in all cases: functional
[1] = Inhibition of lymphocyte proliferation in vitro by 25 uM.; details: Homo sapiens
[2] = Percent inhibition against incorporation of [3H]-thymidine in Human mixed lymphocyte reaction at a concentration of 25 uM
[3] = Percent inhibition against incorporation of [3H]thymidine in Human mixed lymphocyte reaction at a concentration of 50 uM.
[4] = Effective dose against inhibitory potency in Human mixed lymphocyte reaction; details: read-out: ED50 (the source's name)
Method in brief: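 Human MLR: responder lymphocytes and mitomycin-C-treated stimulator lymphocytes, isolated on Ficoll-Metrizoate (10^5 each), cultured in triplicate in RPMI 1640 with 2 mM glutamine, 10 mM HEPES and 20% (final) pooled human AB serum plus drug. Incubation 5 days at 37 °C under 5% CO2/95% air. [3H]thymidine incorporation read; ED50 taken from a graph of ≥4 points, each the mean of 3–10 experiments.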

[5] = Percent inhibition against incorporation of [3H]thymidine in Human mixed lymphocyte reaction at a concentration of 10 uM.
[6] = Inhibition of human mixed leukocyte proliferation in vitro; Not determined.; details: read-out: ED50 (the source's name)

Row | Structure (SMILES) | inhibition at 25 µM [1] [%] | inhibition at 25 µM [2] [%] | further results
1 | Cn1cnc([N+](=O)[O-])c1Sc1ncccn1 | 47 | – | –
2 | Cn1cnc([N+](=O)[O-])c1Sc1nc2ccccc2o1 | – | 87 | –
3 | COc1ccc(OC)c2[nH]c(Sc3c([N+](=O)[O-])ncn3C)nc12 | 41 | – | –
4 | Cn1cnc([N+](=O)[O-])c1Sc1nc2cc(Cl)c(F)cc2[nH]1 | – | – | inhibition at 50 µM [3]: 59%
5 | Cn1cnc([N+](=O)[O-])c1Sc1nccc(O)n1 | 29 | – | –
6 | Cn1cnc([N+](=O)[O-])c1Sc1ccccc1N | 21 | – | –
7 | Cn1cnc([N+](=O)[O-])c1Sc1ccccn1 | – | 76 | –
8 | Cn1cnnc1Sc1c([N+](=O)[O-])ncn1C | 100 | – | EC50 [4]: 2.7 µM; inhibition at 10 µM [5]: 98%
9 | Cn1cnc([N+](=O)[O-])c1Sc1ccccc1C(=O)O | – | 34 | –
10 | Cn1cnc([N+](=O)[O-])c1Sc1nc2ccccc2[nH]1 | 90 | – | –
11 | CCn1c(C)nc([N+](=O)[O-])c1Sc1nccn1C | 100 | – | EC50 [4]: 2.9 µM; inhibition at 10 µM [5]: 98%
12 | Cn1cnc([N+](=O)[O-])c1Sc1[nH]cnc2nc(O)nc1-2 | – | 50 | EC50 [6]: 24 µM
13 | Cn1cnc([N+](=O)[O-])c1Sc1nc[nH]n1 | 58 | – | EC50 [4]: 14 µM
14 | Cn1ccnc1Sc1c([N+](=O)[O-])ncn1C | 100 | – | EC50 [4]: 3.15 µM; inhibition at 10 µM [5]: 82%
15 | Cn1cnc([N+](=O)[O-])c1Sc1ncc[nH]1 | 100 | – | EC50 [4]: 2.8 µM; inhibition at 10 µM [5]: 89%
16 | Cn1cnc([N+](=O)[O-])c1Sc1ncnc2[nH]cnc12 [AZATHIOPRINE] | – | 79 | EC50 [4]: 7.9 µM
17 | COc1cc2nc(Sc3c([N+](=O)[O-])ncn3C)[nH]c2cc1OC | 94 | – | –
18 | Cc1cc(C)nc(Sc2c([N+](=O)[O-])ncn2C)n1 | 47 | – | –
19 | Cn1cnc([N+](=O)[O-])c1SC1=NCCS1 | 100 | – | –
20 | Cn1cnc([N+](=O)[O-])c1Sc1nc2ccccc2s1 | – | 27 | –
21 | CCn1c(C)nc([N+](=O)[O-])c1Sc1nncn1C | 100 | – | EC50 [4]: 2.5 µM; inhibition at 10 µM [5]: 98%
22 | Cc1ccc2[nH]c(Sc3c([N+](=O)[O-])ncn3C)nc2c1 | 86 | – | –
23 | Cc1cc(C)cc(Sc2c([N+](=O)[O-])ncn2C)c1 | – | 47 | –
24 | Cn1cnc([N+](=O)[O-])c1Sc1nc2cc([N+](=O)[O-])ccc2[nH]1 | 2 | – | –
25 | CCOC(=O)CSc1c([N+](=O)[O-])ncn1C | – | 65 | –
